A short description of the assay: protection of E. coli UTI89 from K1F – UTI89 strain, C7 control, set 4, capsule biogenesis inhibitor project, confirmation (AID 504768). As to conditions: E. coli UTI89 K1F phage lysis inhibition, OD600; measured here: cytotoxicity CC50. The gist of the method: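 System: E. coli UTI89 K1 and kpsM mutant; Medium: LB, cultures diluted 1:100; Probe or stimulus: K1F phage, added after compound pre-incubation; Doses: DMSO at 1% final; Schedule: 1.25 h compound pre-incubation at 37 °C shaking, lysis read 3 h post-phage; Technique: OD600 absorbance; Repeats: four replicate wells per compound concentration.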

Drawing on PubChem BioAssay AID504768 (Southern Research Specialized Biocontainment Screening …, 2011), this text covers CC50 for 9 molecules.

Molecule `O=C(Nc1nc2c(F)cc(F)cc2s1)c1ccccc1` gave a 50% cytotoxic concentration (CC50) of 30.9 µM. The same measure for `O=C(Nc1nc2ccc(F)cc2s1)c1ccccn1`: 3.32 µM. In turn, `O=C(Nc1nc2c(F)cc(F)cc2s1)c1cccnc1` came in with a CC50 above 300 µM. With `O=C(Nc1nc2ccccc2s1)c1ccncc1` the figure was 104 µM. As for `Cc1cc(C)c2nc(NC(=O)c3ccccn3)sc2c1`, the half-maximal cytotoxic concentration (CC50) amounted to 6.19 µM.

As for `O=C(Nc1nc2c(F)cc(F)cc2s1)c1ccncc1`, the CC50 turned out to be 71.8 µM. The same measure for `O=C(Nc1nc2c(Cl)cc(Cl)cc2s1)c1ccccn1`: 3.55 µM; for `O=C(Nc1nc2ccccc2s1)c1cccnc1`: 129 µM; for `O=C(Nc1nc2c(F)cccc2s1)c1ccccn1`: 2.56 µM.
